Data set [1] is described as follows: Cytotoxicity in human MT4 cells assessed as reduction in cell viability. It counts as cell-based.
Data set [2] can be described thus: Selectivity index, ratio of CC50 for human MT4 cells to EC50 for HIV1 3B. Conditions: read-out: Ratio CC50/EC50. It counts as toxicity, cell-based.
Data set [3] concerns the target Human immunodeficiency virus type 1 reverse transcriptase (Human immunodeficiency virus 1, UniProt Q72547). Nature of the data set: Inhibition of RNA-dependent DNA polymerase activity of HIV1 reverse transcriptase using poly(rA)/pligo(dT) template.
The subject of data set [4] is Human immunodeficiency virus 1. Nature of the data set: Antiviral activity against HIV1 3B infected in human MT4 cells assessed inhibition of viral-induced cytopathic effect after 5 days. As to conditions: Human immunodeficiency virus 1, 3B, MT4, 120 h. It counts as functional, organism-based. The gist of the method: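 MT-4 cells infected with HIV-1 IIIB at about 100 times the CCID50 per mL of suspension, then mixed 1:1 with serial compound dilutions and incubated at 37 °C for five days. Viable cell number was then determined.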

Data set [5] has as its target Human immunodeficiency virus type 1 reverse transcriptase (Human immunodeficiency virus 1, UniProt Q72547, L100I). Nature of the data set: Inhibition of HIV1 reverse transcriptase L100I mutant by RNA-dependent DNA polymerase activity assay.
For data set [6], the target named is Human immunodeficiency virus type 1 reverse transcriptase (Human immunodeficiency virus 1, UniProt Q72547, Y181I). Description: Inhibition of HIV1 reverse transcriptase Y181I mutant by RNA-dependent DNA polymerase activity assay.
Data set [7] addresses Human immunodeficiency virus type 1 reverse transcriptase (Human immunodeficiency virus 1, UniProt Q72547, K103N). Description: Inhibition of HIV1 reverse transcriptase K103N mutant by RNA-dependent DNA polymerase activity assay.

pEC50, pIC50: −log10 of the molar value.

`Cc1ccc(S(=O)(=O)n2c(=O)[nH]c3ccc(Cl)cc32)c(C)c1`: in data set [1], the CC50 is 39.3 µM. Also, the selectivity ratio in data set [2] was 327. For the same compound, the pIC50 in data set [3] was 6.20. This compound also had a pEC50 in data set [4] of 6.92.
As for `Cc1cc(C)c(S(=O)(=O)n2c(=O)[nH]c3ccc(Cl)cc32)c(C)c1`, in data set [1], the CC50 was greater than 356 µM. Besides, the selectivity ratio in data set [2] is greater than 355. Besides, the pIC50 in data set [3] is 8.92; in data set [5] it was 8.00; in data set [6], less than 4.40; in data set [7] it was less than 4.40. The compound further gave a pEC50 in data set [4] of 6.00.
On to `O=c1[nH]c2ccc(Cl)cc2n1S(=O)(=O)c1cc(C(F)(F)F)cc(C(F)(F)F)c1`, for which the CC50 in data set [1] is 32.3 µM. Further, in data set [2], the selectivity ratio turned out to be 104. The same compound had a pIC50 in data set [3] of 6.51. The negative logarithm of the EC50 (pEC50) in data set [4] was 6.51.
On to `Cc1ccc(C)c(S(=O)(=O)n2c(=O)[nH]c3ccc(Cl)cc32)c1`, for which the CC50 in data set [1] was greater than 371 µM. Further, the selectivity ratio in data set [2] was greater than 37100. Moreover, the pIC50 in data set [3] is 7.31; in data set [5] it was 6.42; in data set [6], less than 4.40; in data set [7] it was less than 4.40. The pEC50 in data set [4] is 8.01.
As for `Cc1c(C)c(C)c(S(=O)(=O)n2c(=O)[nH]c3ccc(Cl)cc32)c(C)c1C`, the CC50 in data set [1] is 236 µM. For the same compound, in data set [2], the selectivity ratio came to 1830. Also, the pIC50 in data set [3] is 7.33; in data set [5], 7.10; in data set [6], less than 4.40; in data set [7], 5.17. Further, in data set [4], the pEC50 was 6.89.
Take `Cc1ccc(S(=O)(=O)n2c(=O)[nH]c3ccc(Cl)cc32)cc1`: the CC50 in data set [1] was 134 µM. Moreover, in data set [2], the selectivity ratio was found to be 2900. Further, the pIC50 in data set [3] is 6.83. The same compound showed a pEC50 in data set [4] of 7.34.
Consider `Cc1cc(C)cc(S(=O)(=O)n2c(=O)[nH]c3ccc(Cl)cc32)c1`, for which the selectivity ratio in data set [2] is 17800. Moreover, the pEC50 in data set [4] was 8.66. For the same compound, the pIC50 in data set [5] is 8.05; in data set [6], less than 4.40; in data set [7], 6.40.
As to `Cc1ccnc2c1NC(=O)c1cccnc1N2C1CC1` [NEVIRAPINE], in data set [1], the CC50 is greater than 15 µM.
Consider `Cc1cccc(S(=O)(=O)n2c(=O)[nH]c3ccc(Cl)cc32)c1`, for which the CC50 in data set [1] is greater than 308 µM. Also, the selectivity ratio in data set [2] is greater than 20500. Moreover, the pIC50 in data set [3] is 7.68; in data set [5], 7.15; in data set [6], less than 4.40; in data set [7], 5.00. This compound also gave a negative-log EC50 (pEC50) in data set [4] of 7.82.
Consider `Cc1cc(C)cc(S(=O)(=O)n2c(=O)[nH]c3ccc(Cl)nc32)c1`, for which, in data set [1], the CC50 is greater than 272 µM. For the same compound, the selectivity ratio in data set [2] was greater than 10500. Moreover, the pIC50 is 7.70 in data set [3], 7.15 in data set [5], 4.57 in data set [6] and 5.55 in data set [7]. The pEC50 in data set [4] was 7.59.
Regarding `O=c1[nH]c2ccc(Cl)cc2n1S(=O)(=O)c1cccc(OC(F)(F)F)c1`, the CC50 in data set [1] is greater than 128 µM. The selectivity ratio in data set [2] was greater than 35. The pIC50 in data set [3] is 6.52. For the same compound, the pEC50 in data set [4] is 5.44.
Regarding `O=c1[nH]c2ccc(Cl)cc2n1S(=O)(=O)c1cccc(C(F)(F)F)c1`, the CC50 in data set [1] is greater than 332 µM. The selectivity ratio in data set [2] is greater than 664. Besides, the pIC50 in data set [3] was 5.76. For the same compound, the pEC50 in data set [4] is 6.30.
`Cc1cc(C)c(C)c(S(=O)(=O)n2c(=O)[nH]c3ccc(Cl)cc32)c1C`: in data set [1], the CC50 is no less than 343 µM. Also, the selectivity ratio in data set [2] is greater than 5410. Moreover, the pIC50 was 7.40 in data set [3], 6.74 in data set [5], less than 4.40 in data set [6] and less than 4.40 in data set [7]. The pEC50 in data set [4] is 7.20.
As to `Cc1ccc(S(=O)(=O)n2c(=O)[nH]c3ccc(Cl)cc32)cc1C`, in data set [1], the CC50 was greater than 371 µM. Further, the selectivity ratio in data set [2] is greater than 61900. The pIC50 is 8.40 in data set [3], 7.52 in data set [5], less than 4.40 in data set [6] and 5.58 in data set [7]. In data set [4], this compound gave a pEC50 of 8.22.
On to `Cc1ccccc1S(=O)(=O)n1c(=O)[nH]c2ccc(Cl)cc21`, for which the CC50 in data set [1] was greater than 387 µM. The selectivity ratio in data set [2] is greater than 201. Further, the pIC50 in data set [3] was 6.57. Also, in data set [4], the pEC50 was 5.72.
As to `O=C1Nc2ccc(Cl)cc2[C@@](C#CC2CC2)(C(F)(F)F)O1` [EFAVIRENZ], the CC50 in data set [1] is greater than 6 µM.
Regarding `COc1cccc(S(=O)(=O)n2c(=O)[nH]c3ccc(Cl)cc32)c1`, in data set [1], the CC50 was greater than 369 µM. Besides, the selectivity ratio in data set [2] was greater than 10500. In addition, the pIC50 was 7.28 in data set [3], 6.48 in data set [5], less than 4.40 in data set [6] and 4.96 in data set [7]. Moreover, the pEC50 in data set [4] was 7.46.

The CC50 is the concentration giving 50% cytotoxicity. In general, pIC50 refers to −log10 of the IC50, conventionally taken in molar units. Low readings indicate a large IC50, high ones a small IC50. One may read the pEC50 as the negative decadic logarithm of the EC50, by convention in mol/L. A higher pEC50 goes with a small EC50.

Source of the values: ChEMBL document CHEMBL1156899, “Novel 1,3-dihydro-benzimidazol-2-ones and their analogues as potent non-nucleoside HIV-1 reverse transcriptase inhibitors” (Bioorg Med Chem, 2010).
